How the values were obtained:
143B = experiment: Antiproliferative activity against human 143B cells after 48 hrs by MTT assay; assay type: functional, cell-based
MCF7 = experiment: Antiproliferative activity against human MCF7 cells after 48 hrs by MTT assay; assay type: functional, cell-based; settings: for IC50: MCF7, 48 h
HCT-116 = experiment: Antiproliferative activity against human HCT116 cells after 48 hrs by MTT assay; assay type: functional, cell-based; settings: for IC50: HCT-116, 48 h
Procedure, shortened: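 Cells grown in RPMI 1640 with 10% FBS; about 4×10^3 cells per well seeded, held 24 h at 37°C in 5% CO2, then exposed to compounds at six concentrations (0.001–100 μM) for 48 h. MTT added at 0.5 mg/mL final for 4 h at 37°C, formazan dissolved in DMSO, absorbance read at 540 nm.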

[1] = molecular target: Cathepsin B (Homo sapiens) (UniProt P07858); experiment: Inhibition of Cathepsin-B (unknown origin) at 5 uM preincubated for 15 mins followed by Z-Arg-Arg-AMC addition measured after 30 mins by fluorescence assay relative to control
Procedure, shortened: (§1)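 Run as for the Cat K assay: enzyme in 50 mM sodium acetate, 2.5 mM EDTA, 1 mM DTT, pH 6.0, compounds screened at 5 μM, 15 min preincubation at 37°C, substrate added, fluorescence (ex 355/em 460 nm) read at 30 min. Substrates: Cat B Z-Arg-Arg-AMC; Cat S Ac-Lys-Gln-Lys-Leu-Arg-AMC; Cat L as for Cat K.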

[2] = molecular target: Procathepsin L (Homo sapiens) (UniProt P07711); experiment: Inhibition of Cathepsin-L (unknown origin) at 5 uM preincubated for 15 mins followed by Z-Phe-Arg-AMC addition measured after 30 mins by fluorescence assay relative to control; procedure, shortened: as §1
Sequence of Procathepsin L (Homo sapiens) (P07711 114-333 limits assumed): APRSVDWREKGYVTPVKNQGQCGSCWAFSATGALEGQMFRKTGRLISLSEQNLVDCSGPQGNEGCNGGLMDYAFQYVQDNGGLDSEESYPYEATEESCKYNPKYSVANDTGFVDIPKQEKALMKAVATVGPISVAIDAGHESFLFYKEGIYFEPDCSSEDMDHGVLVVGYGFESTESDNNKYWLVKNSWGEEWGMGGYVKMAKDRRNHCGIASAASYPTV

[3] = molecular target: T1, Cathepsin K (Homo sapiens) (UniProt P43235); experiment: Inhibition of recombinant human Cathepsin-K at 5 uM preincubated for 15 mins followed by Z-Phe-Arg-AMC addition measured after 30 mins by fluorescence assay relative to control
T1 sequence (whole entry): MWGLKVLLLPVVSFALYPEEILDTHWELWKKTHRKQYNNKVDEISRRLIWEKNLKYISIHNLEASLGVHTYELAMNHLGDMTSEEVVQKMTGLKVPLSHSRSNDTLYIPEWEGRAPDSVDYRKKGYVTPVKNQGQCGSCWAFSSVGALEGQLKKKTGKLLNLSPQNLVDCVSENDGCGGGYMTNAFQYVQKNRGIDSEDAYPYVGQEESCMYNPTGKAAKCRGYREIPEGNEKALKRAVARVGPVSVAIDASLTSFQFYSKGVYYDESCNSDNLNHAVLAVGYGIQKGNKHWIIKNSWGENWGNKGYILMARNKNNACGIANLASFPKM
Procedure, shortened: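 Recombinant human Cat K (5.5 ng/mL) in 50 mM sodium acetate, 2.5 mM EDTA, 1 mM DTT, pH 6.0, preincubated with compound (5 μM screen) 15 min at 37°C. Reaction started with Z-Phe-Arg-AMC (10 μM, as added). Fluorescence (ex 355/em 460 nm) read after 30 min; inhibition rate calculated from intensity.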

[4] = molecular target: Cathepsin S (Homo sapiens) (UniProt P25774); experiment: Inhibition of Cathepsin-S (unknown origin) at 5 uM preincubated for 15 mins followed by Ac-Lys-Gln-Lys-Leu-Arg-AMC addition measured after 30 mins by fluorescence assay relative to control; procedure, shortened: as §1
Sequence of Cathepsin S (Homo sapiens) (P25774 115-331 limits assumed): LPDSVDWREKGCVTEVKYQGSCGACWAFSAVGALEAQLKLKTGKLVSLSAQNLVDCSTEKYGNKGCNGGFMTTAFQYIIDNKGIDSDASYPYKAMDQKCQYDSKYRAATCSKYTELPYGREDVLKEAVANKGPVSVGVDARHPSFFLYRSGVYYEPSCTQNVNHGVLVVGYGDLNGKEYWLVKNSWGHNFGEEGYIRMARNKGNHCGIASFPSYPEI

SMILES | IC50 (143B) | IC50 (MCF7) | IC50 (HCT-116) | inhibition [1] | inhibition [2] | inhibition [3] | inhibition [4] | Activity (143B) | Activity (MCF7) | Activity (HCT-116)
Cc1cc(C)cc(C(=O)Nc2cccc(/C=C/C(=O)c3nc4ccccc4[nH]3)c2)c1 | 4.01 µM | 24.6 µM | 1.55 µM |  |  |  |  |  |  | 
O=C(/C=C/c1ccccc1)c1nc2ccccc2[nH]1 |  |  |  | 10.1% | 35.4% | 37.9% | 13% |  |  | 
O=C(Nc1cccc(/C=C/C(=O)c2nc3ccccc3[nH]2)c1)c1ccccc1 | 8.34 µM | 11.2 µM | 2.44 µM |  |  |  |  |  |  | 
O=C(/C=C/c1cccc(NS(=O)(=O)c2cccc(Cl)c2)c1)c1nc2ccccc2[nH]1 | 2.51 µM | 4.16 µM | 0.737 µM | 15.2% | 78.9% | 89.2% | 52.6% |  |  | 
O=C(Nc1cccc(/C=C/C(=O)c2nc3ccccc3[nH]2)c1)c1ccc(Br)cc1 | 7.31 µM | 7 µM | 2.23 µM |  |  |  |  |  |  | 
O=C(Nc1cccc(/C=C/C(=O)c2nc3ccccc3[nH]2)c1)c1cc(Cl)cc(Cl)c1 | 3.66 µM | > 100 µM | 1.65 µM |  |  |  |  |  |  | 
Cc1cccc(S(=O)(=O)Nc2cccc(/C=C/C(=O)c3nc4ccccc4[nH]3)c2)c1 | 0.791 µM | 0.886 µM | 0.597 µM | 45.6% | 92.3% | 93.5% | 50.1% | Dose-dependent effect | Dose-dependent effect | Dose-dependent effect
CC(C)C[C@H](NC(=O)[C@@H]1O[C@H]1C(=O)O)C(=O)NCCCCN=C(N)N |  |  |  | 100% | 100% | 100% |  |  |  | 
Cc1ccc(S(=O)(=O)Nc2cccc(/C=C/C(=O)c3nc4ccccc4[nH]3)c2)cc1 | 3.22 µM | 3.22 µM | 1.99 µM | 34.3% | 93.8% | 86% | 22% |  |  | 
O=C(/C=C/c1cccc(NC(=O)c2ccccc2Cl)c1)c1nc2ccccc2[nH]1 | 3.69 µM | 4.57 µM | 1.28 µM |  |  |  |  |  |  | 
O=C(Nc1cccc(/C=C/C(=O)c2nc3ccccc3[nH]2)c1)c1cccc(Br)c1 | 4.62 µM | 5.21 µM | 1.55 µM |  |  |  |  |  |  | 
Cc1cc(C)cc(S(=O)(=O)Nc2cccc(/C=C/C(=O)c3nc4ccccc4[nH]3)c2)c1 | 3.33 µM | 4.57 µM | 1.22 µM |  |  |  |  |  |  | 
O=C(Nc1cccc(/C=C/C(=O)c2nc3ccccc3[nH]2)c1)c1ccc(Cl)cc1 | 7.44 µM | 8.41 µM | 2.27 µM |  |  |  |  |  |  | 
O=C(Nc1cccc(/C=C/C(=O)c2nc3ccccc3[nH]2)c1)c1cccc(Cl)c1 | 3.37 µM | 7.83 µM | 1.12 µM | 30.5% | 86% | 73% | 19.5% |  |  | 
Cc1cccc(C(=O)Nc2cccc(/C=C/C(=O)c3nc4ccccc4[nH]3)c2)c1 | 4.88 µM | 5.59 µM | 1.42 µM | 41.3% | 88.5% | 78% | 45.2% |  |  | 
Cc1ccccc1S(=O)(=O)Nc1cccc(/C=C/C(=O)c2nc3ccccc3[nH]2)c1 | 4.06 µM | 4.13 µM | 0.955 µM | 40% | 71.3% | 91.3% | 47.8% |  |  | 
CC(C)(F)C[C@H](C[C@@H](c1ccc(-c2ccc(S(C)(=O)=O)cc2)cc1)C(F)(F)F)C(=O)NC1(C#N)CC1 | 12.7 µM | 45.4 µM | > 100 µM | 100% | 71.3% | 100% | 100% |  |  | 
O=C(/C=C/c1cccc(NS(=O)(=O)c2ccc(Cl)cc2)c1)c1nc2ccccc2[nH]1 | 7.45 µM | 3.82 µM | 1.96 µM | 23.8% | 58% | 58.1% | 89.3% |  |  | 
Cc1ccc(C(=O)Nc2cccc(/C=C/C(=O)c3nc4ccccc4[nH]3)c2)cc1 | 6.56 µM | 9.69 µM | 1.66 µM |  |  |  |  |  |  | 
O=C(/C=C/c1cccc(NS(=O)(=O)c2ccccc2Cl)c1)c1nc2ccccc2[nH]1 | 4.79 µM | 4.28 µM | 0.987 µM | 32.5% | 62.9% | 86.5% | 45.7% |  |  | 
O=c1[nH]cc(F)c(=O)[nH]1 [FLUOROURACIL] | 25.2 µM | 32.6 µM | 8.64 µM |  |  |  |  |  |  | 
CC(=O)O[C@H]1C(=O)[C@@]2(C)[C@H]([C@H](OC(=O)c3ccccc3)[C@]3(O)C[C@H](OC(=O)[C@H](O)[C@@H](NC(=O)c4ccccc4)c4ccccc4)C(C)=C1C3(C)C)[C@]1(OC(C)=O)CO[C@@H]1C[C@@H]2O [PACLITAXEL] |  |  | 0.014 µM |  |  |  |  |  |  | 
O=C(/C=C/c1cccc(NC(=O)c2ccccc2Br)c1)c1nc2ccccc2[nH]1 | 6.05 µM | 4.52 µM | 1.68 µM |  |  |  |  |  |  | 
O=C(/C=C/c1cccc(NS(=O)(=O)c2cc(Cl)cc(Cl)c2)c1)c1nc2ccccc2[nH]1 | 5.95 µM | 20 µM | 2.84 µM |  |  |  |  |  |  | 
Cc1ccc(S(=O)(=O)Nc2cccc(/C=C/C(=O)c3nc4ccccc4[nH]3)c2)cc1C | 5.05 µM | 5.86 µM | 2.23 µM |  |  |  |  |  |  | 
COc1cccc(C(=O)Nc2cccc(/C=C/C(=O)c3nc4ccccc4[nH]3)c2)c1 | 4.61 µM | 17.8 µM | 3.68 µM |  |  |  |  |  |  | 
CCCNC(=O)[C@H]1O[C@@H]1C(=O)N[C@H](C(=O)N1CCC[C@H]1C(=O)O)[C@@H](C)CC |  |  |  | 100% |  |  |  |  |  | 
O=C(Nc1cccc(/C=C/C(=O)c2nc3ccccc3[nH]2)c1)c1cccc(C(F)(F)F)c1 | 9.57 µM | 21.5 µM | 3.36 µM |  |  |  |  |  |  | 
Cc1ccccc1C(=O)Nc1cccc(/C=C/C(=O)c2nc3ccccc3[nH]2)c1 | 8.29 µM | 5.87 µM | 1.87 µM |  |  |  |  |  |  | 
COc1ccc(C(=O)Nc2cccc(/C=C/C(=O)c3nc4ccccc4[nH]3)c2)cc1 | 6.33 µM | 20.1 µM | 4.88 µM |  |  |  |  |  |  | 

— ChEMBL document CHEMBL4184179, “Synthesis and biological evaluation of novel synthetic chalcone derivatives as anti-tumor agents targeting Cat L and Cat K” (Bioorg Med Chem, 2018)
